Several values for one entry are separate records, joined by “and”; a condition that tells them apart may be missing. Equal values may be shown once.
Tests used:
Assay type in all cases: toxicity, cell-based
Fibroblast = experiment: Multiplex assay against human fibroblast; settings: number of replicates 2
Method in brief: (§1)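 Imaging took place on a CQ1 microscope at 37°C and 5% CO2 once compound had been added to live cells stained at seeding with Hoechst33342, BioTracker Green Microtubule Cytoskeleton Dye, MitoTracker Red and Annexin V Alexa Fluor 680. CellPathfinder machine-learning gating classed cells as Hoechst high-intensity objects or normal cells, classed normal cells as having healthy, pyknosed or fragmented nuclei, and classed pyknosed cells as mitotic or apoptotic. Tubulin, mitochondrial-mass and membrane-permeability phenotypes are per cents of the healthy-nucleus cells.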

U2OS = experiment: Multiplex assay against U2OS; settings: human, number of replicates 2; method in brief: as §1
HEK-293T = experiment: Multiplex assay against HEK293T; settings: human, number of replicates 2; method in brief: as §1
[1] = 12 h, 1 µM, compound concentration 1 uM
[2] = 12 h, 10 µM, compound concentration 10 uM
[3] = 24 h, 1 µM, compound concentration 1 uM
[4] = 24 h, 10 µM, compound concentration 10 uM
[5] = 48 h, 1 µM, compound concentration 1 uM
[6] = 48 h, 10 µM, compound concentration 10 uM

SMILES: Cn1ncc(NC(=O)c2nc(-c3c(F)cccc3F)sc2N)c1N1CC[C@@H](N)[C@H](F)CC1
- Population Apoptotic (%) (Fibroblast; [1]): 60% and 38%
- Population Fragmented Nuclei (%) (Fibroblast; [1]): 18%
- Population Healthy Nuclei (%) (Fibroblast; [1]): 67% and 74%
- Population Mitotic Cells (%) (Fibroblast; [1]): 40%
- Population Normal (%) (Fibroblast; [1]): 100% and 99%
- Population Tubulin-Different-Phenotype (%) (Fibroblast; [1]): 14% and 8%
- Total Cell Count (Fibroblast; [1]): 170 and 268
- Population Apoptotic (%) (Fibroblast; [2]): 26% and 21%
- Population Fragmented Nuclei (%) (Fibroblast; [2]): 35%
- Population Healthy Nuclei (%) (Fibroblast; [2]): 48% and 47%
- Population Mitotic Cells (%) (Fibroblast; [2]): 73% and 78%
- Population Normal (%) (Fibroblast; [2]): 100%
- Population Tubulin-Different-Phenotype (%) (Fibroblast; [2]): 34% and 25%
- Total Cell Count (Fibroblast; [2]): 307 and 502
- Population Apoptotic (%) (Fibroblast; [3]): 65% and 54%
- Population Fragmented Nuclei (%) (Fibroblast; [3]): 15%
- Population Healthy Nuclei (%) (Fibroblast; [3]): 65% and 73%
- Population Mitotic Cells (%) (Fibroblast; [3]): 34% and 45%
- Population Normal (%) (Fibroblast; [3]): 100%
- Population Tubulin-Different-Phenotype (%) (Fibroblast; [3]): 13% and 7%
- Total Cell Count (Fibroblast; [3]): 172 and 273
- Population Apoptotic (%) (Fibroblast; [4]): 27% and 21%
- Population Fragmented Nuclei (%) (Fibroblast; [4]): 48% and 56%
- Population Healthy Nuclei (%) (Fibroblast; [4]): 43% and 38%
- Population Mitotic Cells (%) (Fibroblast; [4]): 72% and 78%
- Population Normal (%) (Fibroblast; [4]): 100% and 99%
- Population Tubulin-Different-Phenotype (%) (Fibroblast; [4]): 38% and 31%
- Total Cell Count (Fibroblast; [4]): 456 and 659
- Population Apoptotic (%) (Fibroblast; [5]): 80% and 51%
- Population Fragmented Nuclei (%) (Fibroblast; [5]): 20%
- Population Healthy Nuclei (%) (Fibroblast; [5]): 63% and 69%
- Population Mitotic Cells (%) (Fibroblast; [5]): 20% and 48%
- Population Normal (%) (Fibroblast; [5]): 100%
- Total Cell Count (Fibroblast; [5]): 193 and 286
- Population Apoptotic (%) (Fibroblast; [6]): 66% and 54%
- Population Fragmented Nuclei (%) (Fibroblast; [6]): 52% and 60%
- Population Healthy Nuclei (%) (Fibroblast; [6]): 45% and 38%
- Population Mitotic Cells (%) (Fibroblast; [6]): 45%
- Population Normal (%) (Fibroblast; [6]): 100%
- Population Tubulin-Different-Phenotype (%) (Fibroblast; [6]): 43% and 27%
- Total Cell Count (Fibroblast; [6]): 604 and 928
- Population Apoptotic (%) (U2OS; [1]): 55% and 77%
- Population Healthy Nuclei (%) (U2OS; [1]): 46% and 79%
- Population Hoechst High Intensity Objects (%) (U2OS; [1]): 0%
- Population Mitochondria Different-Phenotype (%) (U2OS; [1]): 0%
- Population Normal (%) (U2OS; [1]): 100%
- Population Pyknosed Nuclei (%) (U2OS; [1]): 19%
- Population Tubulin-Different-Phenotype (%) (U2OS; [1]): 50% and 77%
- Population Apoptotic (%) (U2OS; [2]): 73% and 69%
- Population Healthy Nuclei (%) (U2OS; [2]): 22% and 53%
- Population Hoechst High Intensity Objects (%) (U2OS; [2]): 0%
- Population Mitochondria Different-Phenotype (%) (U2OS; [2]): 0% and 18%
- Population Normal (%) (U2OS; [2]): 98% and 99%
- Population Pyknosed Nuclei (%) (U2OS; [2]): 44% and 24%
- Population Tubulin-Different-Phenotype (%) (U2OS; [2]): 38% and 39%
- Population Apoptotic (%) (U2OS; [3]): 50% and 89%
- Population Healthy Nuclei (%) (U2OS; [3]): 48% and 85%
- Population Hoechst High Intensity Objects (%) (U2OS; [3]): 0%
- Population Mitochondria Different-Phenotype (%) (U2OS; [3]): 8%
- Population Normal (%) (U2OS; [3]): 100% and 99%
- Population Pyknosed Nuclei (%) (U2OS; [3]): 16% and 7%
- Population Tubulin-Different-Phenotype (%) (U2OS; [3]): 62% and 80%
- Population Apoptotic (%) (U2OS; [4]): 90% and 86%
- Population Mitochondria Different-Phenotype (%) (U2OS; [4]): 33%
- Population Normal (%) (U2OS; [4]): 98% and 100%
- Population Pyknosed Nuclei (%) (U2OS; [4]): 49% and 31%
- Population Tubulin-Different-Phenotype (%) (U2OS; [4]): 33% and 56%
- Total Cell Count (U2OS; [4]): 64 and 190
- Population Apoptotic (%) (U2OS; [5]): 84% and 66%
- Population Healthy Nuclei (%) (U2OS; [5]): 90% and 65%
- Population Hoechst High Intensity Objects (%) (U2OS; [5]): 0%
- Population Mitochondria Different-Phenotype (%) (U2OS; [5]): 7%
- Population Normal (%) (U2OS; [5]): 100%
- Population Pyknosed Nuclei (%) (U2OS; [5]): 5%
- Population Tubulin-Different-Phenotype (%) (U2OS; [5]): 84% and 49%
- Population Apoptotic (%) (U2OS; [6]): 96% and 93%
- Population Healthy Nuclei (%) (U2OS; [6]): 21% and 44%
- Population Hoechst High Intensity Objects (%) (U2OS; [6]): 0%
- Population Mitochondria Different-Phenotype (%) (U2OS; [6]): 25% and 19%
- Population Normal (%) (U2OS; [6]): 100%
- Population Pyknosed Nuclei (%) (U2OS; [6]): 53% and 36%
- Population Tubulin-Different-Phenotype (%) (U2OS; [6]): 41% and 57%
- Population Apoptotic (%) (HEK-293T; [1]): 29% and 32%
- Population Healthy Nuclei (%) (HEK-293T; [1]): 85% and 86%
- Population Mitochondria Different-Phenotype (%) (HEK-293T; [1]): 10% and 6%
- Population Mitotic Cells (%) (HEK-293T; [1]): 70% and 67%
- Population Normal (%) (HEK-293T; [1]): 92% and 95%
- Population Pyknosed Nuclei (%) (HEK-293T; [1]): 10%
- Population Tubulin-Different-Phenotype (%) (HEK-293T; [1]): 42% and 32%
- Total Cell Count (HEK-293T; [1]): 737 and 724
- Population Apoptotic (%) (HEK-293T; [2]): 34% and 47%
- Population Healthy Nuclei (%) (HEK-293T; [2]): 81% and 80%
- Population Mitotic Cells (%) (HEK-293T; [2]): 65% and 52%
- Population Normal (%) (HEK-293T; [2]): 95% and 97%
- Population Pyknosed Nuclei (%) (HEK-293T; [2]): 16%
- Population Tubulin-Different-Phenotype (%) (HEK-293T; [2]): 54% and 47%
- Total Cell Count (HEK-293T; [2]): 730 and 672
- Population Apoptotic (%) (HEK-293T; [3]): 21% and 25%
- Population Healthy Nuclei (%) (HEK-293T; [3]): 87% and 86%
- Population Mitochondria Different-Phenotype (%) (HEK-293T; [3]): 4%
- Population Mitotic Cells (%) (HEK-293T; [3]): 78% and 74%
- Population Normal (%) (HEK-293T; [3]): 93% and 90%
- Population Pyknosed Nuclei (%) (HEK-293T; [3]): 8% and 9%
- Population Tubulin-Different-Phenotype (%) (HEK-293T; [3]): 25% and 21%
- Total Cell Count (HEK-293T; [3]): 1100 and 1020
- Population Apoptotic (%) (HEK-293T; [4]): 47% and 52%
- Population Healthy Nuclei (%) (HEK-293T; [4]): 85% and 86%
- Population Mitochondria Different-Phenotype (%) (HEK-293T; [4]): 16%
- Population Mitotic Cells (%) (HEK-293T; [4]): 52% and 47%
- Population Normal (%) (HEK-293T; [4]): 97% and 95%
- Population Tubulin-Different-Phenotype (%) (HEK-293T; [4]): 44% and 41%
- Total Cell Count (HEK-293T; [4]): 753 and 689
- Population Apoptotic (%) (HEK-293T; [5]): 15%
- Population Healthy Nuclei (%) (HEK-293T; [5]): 86% and 85%
- Population Mitotic Cells (%) (HEK-293T; [5]): 90% and 84%
- Population Normal (%) (HEK-293T; [5]): 89% and 85%
- Population Pyknosed Nuclei (%) (HEK-293T; [5]): 4% and 5%
- Population Tubulin-Different-Phenotype (%) (HEK-293T; [5]): 12% and 13%
- Total Cell Count (HEK-293T; [5]): 2209 and 1829
- Population Apoptotic (%) (HEK-293T; [6]): 44% and 55%
- Population Healthy Nuclei (%) (HEK-293T; [6]): 89% and 87%
- Population Mitochondria Different-Phenotype (%) (HEK-293T; [6]): 10%
- Population Mitotic Cells (%) (HEK-293T; [6]): 55%
- Population Normal (%) (HEK-293T; [6]): 94% and 92%
- Population Pyknosed Nuclei (%) (HEK-293T; [6]): 4% and 6%
- Population Tubulin-Different-Phenotype (%) (HEK-293T; [6]): 29% and 23%
- Total Cell Count (HEK-293T; [6]): 770 and 768

From ChEMBL document CHEMBL5303300, “EUbOPEN Chemogenomics Library - Multiplex” (2023)
